The source made the active and inactive calls. The rule behind the calls is not given here.
Key:
Glutamate receptor 2 = Glutamate receptor 2 (Homo sapiens, UniProt P42262); assay: Positive allosteric modulation of GluA2 (Q) flop isoform (unknown origin) expressed in HEK293 cells assessed as potentiation of glutamate-evoked calcium flux by fluo-4/AM dye-based fluorescence assay; assay type: cell-based
Rattus norvegicus [1] = organism: Rattus norvegicus; assay: Induction of dimerization of rat N-terminal His-tagged GluA2-LBD-N775S mutant expressed in Escherichia coli Origami B (DE3) assessed as intrinsic binding constant by small-angle X-ray scattering method
Outline: (§1)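 1 μL modulator in DMSO was added to 29 μL protein. Samples were held at 4 °C and read on the CHESS G1 beamline, three replicates averaged, with buffer subtraction.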

Rattus norvegicus [2] = organism: Rattus norvegicus; assay: Induction of dimerization of rat N-terminal His-tagged/15N-labeled GluA2-LBD-N775S mutant expressed in Escherichia coli Origami B (DE3) at 90 uM by NMR spectroscopy
Rattus norvegicus [3] = organism: Rattus norvegicus; assay: Induction of dimerization of rat N-terminal His-tagged GluA2-LBD-N775S mutant expressed in Escherichia coli Origami B (DE3) assessed as dimerization constant by small-angle X-ray scattering method; outline: as §1

Glutamate receptor 2, sequence (P42262 whole entry, the tested form may be a part, canonical isoform): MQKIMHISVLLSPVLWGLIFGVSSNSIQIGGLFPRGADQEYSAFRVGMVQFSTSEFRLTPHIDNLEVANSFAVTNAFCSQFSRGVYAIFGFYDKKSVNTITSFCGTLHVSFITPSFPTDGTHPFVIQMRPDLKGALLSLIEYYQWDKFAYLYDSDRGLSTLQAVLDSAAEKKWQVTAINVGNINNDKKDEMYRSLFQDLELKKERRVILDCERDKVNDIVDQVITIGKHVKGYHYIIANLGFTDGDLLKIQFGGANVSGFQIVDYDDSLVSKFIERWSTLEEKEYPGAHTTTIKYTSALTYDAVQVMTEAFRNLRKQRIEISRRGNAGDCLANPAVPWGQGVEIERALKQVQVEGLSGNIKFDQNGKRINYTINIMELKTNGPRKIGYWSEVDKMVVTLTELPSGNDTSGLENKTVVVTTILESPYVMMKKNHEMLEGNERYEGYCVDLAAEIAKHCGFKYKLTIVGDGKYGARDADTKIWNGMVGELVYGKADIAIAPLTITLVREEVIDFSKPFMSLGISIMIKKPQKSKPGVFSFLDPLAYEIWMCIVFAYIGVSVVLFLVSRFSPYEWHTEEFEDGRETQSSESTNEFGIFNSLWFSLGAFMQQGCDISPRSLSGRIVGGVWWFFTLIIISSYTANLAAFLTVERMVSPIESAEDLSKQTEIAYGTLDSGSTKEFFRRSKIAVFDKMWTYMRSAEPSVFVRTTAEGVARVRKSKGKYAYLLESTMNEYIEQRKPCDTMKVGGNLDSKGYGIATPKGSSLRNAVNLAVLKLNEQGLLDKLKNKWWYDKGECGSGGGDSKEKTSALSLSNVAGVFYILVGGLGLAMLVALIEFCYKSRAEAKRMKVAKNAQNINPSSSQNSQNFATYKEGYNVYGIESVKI

Compound	EC50 (Glutamate receptor 2; read-out: EC50) [nM]	also measured
COc1ccccc1Oc1ccc2c(c1)S(=O)(=O)NCN2C1CC1	15600	–
Cc1ccccc1Oc1ccc2c(c1)S(=O)(=O)NCN2C1CC1	15600	–
Cc1cccc(Oc2ccc3c(c2)S(=O)(=O)NCN3C)c1	390	–
O=S1(=O)NCN(C2CC2)c2ccc(F)cc21	810	K (Rattus norvegicus [1]): 9 ×10⁻⁷ M
N#Cc1cccc(Oc2ccc3c(c2)S(=O)(=O)NCN3C2CC2)c1	450	–
COc1ccc(Oc2ccc3c(c2)S(=O)(=O)NCN3C2CC2)cc1	1820	–
Cc1ccccc1Oc1ccc2c(c1)S(=O)(=O)NCN2C	–	EC50 (Glutamate receptor 2; read-out: pEC50 (converted)): > 10000 nM
COc1cccc(Oc2ccc3c(c2)S(=O)(=O)NCN3C)c1	370	–
CN1CNS(=O)(=O)c2cc(Oc3ccccc3)ccc21	7620	–
COc1ccc(Oc2ccc3c(c2)S(=O)(=O)NCN3C)cc1	5900	–
COc1cccc(Oc2ccc3c(c2)S(=O)(=O)NCN3C2CC2)c1	2	Activity (Rattus norvegicus [2]): Active; K (Rattus norvegicus [3]): 32 mM; K (Rattus norvegicus [1]): 5 ×10⁻¹¹ M
O=S1(=O)NCN(C2CC2)c2ccc(Oc3ccccc3)cc21	710	–
COc1ccccc1Oc1ccc2c(c1)S(=O)(=O)NCN2C	> 10000	–
Cc1ccc(Oc2ccc3c(c2)S(=O)(=O)NCN3C)cc1	950	–
CC1N(C)c2ccc(Cl)cc2S(=O)(=O)N1C (stereo not drawn)	18700	–
Cc1ccc(Oc2ccc3c(c2)S(=O)(=O)NCN3C2CC2)cc1	3190	–
Cc1cccc(Oc2ccc3c(c2)S(=O)(=O)NCN3C2CC2)c1	50	–
O=S1(=O)NCN(CCF)c2ccc(Cl)cc21	20400	K (Rattus norvegicus [1]): 2 ×10⁻⁶ M

Reference: ChEMBL document CHEMBL4028918, “7-Phenoxy-Substituted 3,4-Dihydro-2H-1,2,4-benzothiadiazine 1,1-Dioxides as Positive Allosteric Modulators of α-Amino-3-hydroxy-5-methyl-4-isoxazolepropionic Acid (AMPA) Receptors with Nanomolar Potency” (J Med Chem, 2018)
